Bioassay records (PubChem BioAssay)
TAG inh: inhibitors of triacylglycerol accumulation, primary screen, cell-based, uHTS, fluorescence, H9c2; H9c2 cells, Nile Red lipid (TAG) fluorescence; cells loaded with 200 µM oleic acid; inhibition, % at 12.5 µM; hit rate 0.66% among 230,000; AID 651582, 2012;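 active means pattern-corrected inhibition of lipid staining of at least 50% with the nuclear-stain viability signal not falling by more than 50%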;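 further: 0% = DMSO wells and 100% = triacsin C control wells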
PERK inh: block of dimerizer-induced PERK translation repression, primary screen, PERK inhibitor project, CHO PERK-DD cells, SEAP luminescence, HTS; CHO PERK-DD fusion, SEAP luminescence translation reporter; AID 1416, 2008; hit rate 0.17% among 220,000; Eukaryotic translation initiation factor 2-alpha kinase 3 (Homo sapiens), Q9NZJ5; inhibition, % at 5.6 µM;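 active means inhibition above the mean inhibition of all tested compounds plus 3 SD, set separately per screening campaign, cut at about 2.9% in these data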;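 further: PERK kinase domain activated by AP20187 dimerizer at 100 nM; 0% = DMSO with dimerizer and 100% = rapamycin at 8.4 µM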
Target sequence (Q9NZJ5 whole entry, looked up, the tested form may be a part): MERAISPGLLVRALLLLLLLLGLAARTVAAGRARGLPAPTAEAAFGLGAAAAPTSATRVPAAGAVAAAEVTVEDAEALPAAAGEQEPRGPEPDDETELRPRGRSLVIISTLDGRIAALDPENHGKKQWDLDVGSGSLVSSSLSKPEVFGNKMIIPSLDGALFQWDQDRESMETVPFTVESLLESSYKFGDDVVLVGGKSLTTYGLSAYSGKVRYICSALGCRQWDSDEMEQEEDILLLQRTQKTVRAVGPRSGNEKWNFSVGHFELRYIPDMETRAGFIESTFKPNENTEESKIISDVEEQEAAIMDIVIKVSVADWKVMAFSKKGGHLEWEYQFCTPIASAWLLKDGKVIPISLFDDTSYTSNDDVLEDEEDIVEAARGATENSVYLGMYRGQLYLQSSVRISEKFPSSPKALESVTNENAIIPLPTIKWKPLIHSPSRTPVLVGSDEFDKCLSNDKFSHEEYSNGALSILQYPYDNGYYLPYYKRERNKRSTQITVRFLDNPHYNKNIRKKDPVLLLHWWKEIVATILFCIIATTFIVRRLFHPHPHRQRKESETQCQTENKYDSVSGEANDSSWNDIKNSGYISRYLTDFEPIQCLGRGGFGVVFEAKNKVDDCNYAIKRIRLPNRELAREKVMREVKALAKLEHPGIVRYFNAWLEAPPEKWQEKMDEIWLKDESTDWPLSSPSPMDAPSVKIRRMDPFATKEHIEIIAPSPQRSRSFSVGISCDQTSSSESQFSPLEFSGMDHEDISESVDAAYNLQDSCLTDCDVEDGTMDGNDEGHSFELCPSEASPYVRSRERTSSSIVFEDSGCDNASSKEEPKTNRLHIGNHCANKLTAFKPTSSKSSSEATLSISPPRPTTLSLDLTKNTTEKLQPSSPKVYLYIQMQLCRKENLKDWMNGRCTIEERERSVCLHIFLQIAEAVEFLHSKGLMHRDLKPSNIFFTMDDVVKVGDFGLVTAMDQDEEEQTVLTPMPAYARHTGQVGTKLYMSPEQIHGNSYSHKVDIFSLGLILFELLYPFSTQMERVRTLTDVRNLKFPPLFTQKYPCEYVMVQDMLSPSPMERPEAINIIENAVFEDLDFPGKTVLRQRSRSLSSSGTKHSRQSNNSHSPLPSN
Rad51 HR inh: human RAD51 strand exchange inhibitors, primary screen, biochemical, fluorescence. hit rate 0.085% among 200,000. DNA repair protein RAD51 homolog 1 (Homo sapiens), Q06609. inhibition, % at 10 µM. hRad51 DNA strand exchange, fluorescence dequenching;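 active means inhibition above 40% at the single screening dose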;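 further: 0% = DMSO control wells and 100% = blanks with heterologous ssDNA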
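Read-out basis: percent inhibition relative to plate controls and blanks / Assay system: human Rad51 nucleoprotein filaments preassembled on unlabelled ssDNA / Timing: filaments 15 min 37 °C, then compound 30 min / Control set: per-plate controls and blanks / Technique: fluorescence dequenching at 485/520 nm / Compound: 10 µM final, single point / Also added: Fluorescein- and BHQ1-tagged 47-mer duplex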
Hck-Nef inh: inhibitors of Nef-activated human Hck kinase, primary screen, biochemical, Z-Lyte FRET, 384-well, Hck-YEEI | Recombinant Hck-YEEI plus Nef, Z-Lyte FRET kinase assay | inhibition, % at 20 µM | AID 463187, 2010 | hit rate 0.68% among 220,000;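 active means Hck-Nef kinase inhibition above about 50%, limit read from the data; inactive means inhibition below that limit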;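 further: 0% = DMSO with Hck plus Nef and 100% = Hck alone without Nef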
PKD1 kinase inh: inhibitors of human PKD1 kinase, biochemical, fluorescence polarization; inhibition, % (no concentration beside the values); AID 797, 2007; hit rate 0.056% among 200,000; PKD1 kinase fluorescence polarization assay; in the data active means inhibition above about 50%
MDM2 E3 inh: MDM2-luciferase reporter signal enhancers, primary screen, MDM2 E3 ligase inhibitor project, cell-based, luminescence, 1536-well | signal enhancement, % at 5 µM | AID 1230, 2008 | hit rate 0.11% among 210,000 | cell-based MDM2 ubiquitination luciferase reporter, 2 h; 0 = plate control, 100 = twice control, blank-subtracted;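 active means signal enhancement of 30% or more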;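 further: luminescence tracks abundance of the self-degrading MDM2-luciferase fusion protein; higher signal means inhibition of MDM2 E3 ligase activity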
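Test system: stable mammalian line carrying autodegrading MDM2–luciferase fusion reporter; quantity: 2000 cells in each well; times: 4 h cell settling then 2 h compound exposure, 37 °C; detection: luminescence with SteadyLite reagent, 15 min at room temperature; evaluation: percent signal gain over controls, blank-subtracted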
Hck Nef conf: retest of Hck:Nef kinase inhibitor hits, confirmation, biochemical, Z-Lyte FRET, 384-well, p-Tyr peptide counterscreen; shares compounds with Hck-Nef inh; Recombinant Hck-YEEI:Nef, Z-Lyte FRET kinase assay; calls only at 10 µM; hit rate 28% among 1,300;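 active means average inhibition of at least 50%, with Z-scores no higher than 3 in both the phospho-tyrosine peptide and fluorescence counterscreens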
* = called active by the depositor; i = inactive; · = no result given; + = active, no number. The list is not random: actives were taken first. Their share in the collection is about 1.3%.

SMILES	TAG inh	PERK inh	Rad51 HR inh	Hck-Nef inh	PKD1 kinase inh	MDM2 E3 inh	Hck Nef conf
CC1=C(C#N)C(=O)NC(=O)/C1=C/c1ccc(-c2ccc(S(N)(=O)=O)cc2)o1	·	0.7	-1.8	51.5*	9.8	-4.7	i
Cc1ccc(C2=NN(C(=O)CSc3nc4ncc(Cl)cc4[nH]3)C(c3ccco3)C2)cc1 (stereo unspecified)	4.5	-0.1	-4.7	76.6*	-3.5	-6.2	i
CCN(CC)S(=O)(=O)c1ccc(N/N=C(\C)c2ccc3c(c2)OCO3)c([N+](=O)[O-])c1	·	0.2	-12.9	0.5	-2.7	-3.0	·
CCOC(=O)c1c(NC(=O)C2CCCO2)sc(C(=O)OC(C)(C)C)c1C (stereo unspecified)	20.4	0.3	10.1	67.6*	0.3	·	i
NC(=O)CC(NC(=O)Cc1ccc(Br)cc1)c1ccc(NCCc2ccc(F)cc2)c([N+](=O)[O-])c1 (stereo unspecified)	-13.4	·	-3.8	50.5*	·	12.7	i
CC(C)(C)OC(=O)NCCCC[C@H](NC(=O)c1[nH]cnc1C(=O)Nc1ccc(CNC(=O)OC(C)(C)C)cc1)C(=O)OC(C)(C)C	·	·	-7.9	42.8	·	-11.3	·
CC(C)C(=O)NNc1nc2ccccc2s1	·	1.0	12.3	-0.2	4.0	-7.9	·
CC(C)CN(C(=O)CC(C)c1ccccc1)c1c(N)n(Cc2ccccc2)c(=O)[nH]c1=O (stereo unspecified)	5.7	·	·	·	·	·	·
Cc1ccc(F)cc1NC(=O)CSc1nc(Nc2ccccc2)nc(N2CCOCC2)n1	42.5	·	·	·	·	·	·
CCOC(=O)c1ccc(NC(=O)CN(C)S(=O)(=O)c2ccc(Br)s2)cc1	·	-0.7	·	5.3	-1.6	14.0	·
Cc1ccc(C(=O)N/C(=C\c2ccc3c(c2)OCO3)C(=O)Nc2ccc(C(=O)O)cc2)cc1	-13.0	-0.6	-1.4	2.3	0.7	-9.1	·
COc1ccc(C(=O)N/C(=C\c2ccc3c(c2)OCO3)C(=O)Nc2ccc(C(=O)O)cc2)cc1	5.5	0.8	6.9	54.3*	-2.9	-1.8	i
CCN(CC(=O)NC(C)(C)C)Cc1nc2c(Br)cc(Br)cc2c(=O)[nH]1	1.0	-0.7	·	10.0	·	-8.7	·
O=C(NCc1nc2ccccc2[nH]1)C1=C[C@H](c2ccc(C(F)(F)F)cc2)C[C@H](OCCCCO)O1	·	·	-3.4	·	·	·	·
Cc1ccc(C(O)(C(=O)NNc2ccc3ccccc3n2)c2ccc(C)cc2)cc1	-8.6	0.5	-1.4	0.8	-5.0	-18.2	·
S=c1[nH]nc(-c2ccco2)n1/N=C/c1c(Cl)cccc1Cl	-0.1	0.5	15.1	61.0*	·	·	i
O=C(O)C(Cc1ccccc1)N1C(=O)/C(=C/C=C/c2ccco2)SC1=S (stereo unspecified)	2.8	0.4	-114.2	91.8*	·	-2.8	+
COc1cc(/C=C(\C#N)C(=O)NC(C)C)ccc1OCc1ccc(C(=O)O)cc1	2.9	0.2	-3.2	32.8	·	-11.5	·
Cc1cccc(NC2=CC(=O)CC(C)(C)C2)c1C	-1.7	0.3	5.3	27.2	1.3	-1.3	·
CCc1cccc(C)c1NC(=O)CN1CCN(S(=O)(=O)c2ccc(C(C)(C)C)cc2)CC1	-8.7	·	·	·	·	·	·
CCN(CC)c1ccc(/C=c2\sc3nc4ccccc4n3c2=O)c(O)c1	14.4	-0.8	-98.5	68.3*	1.6	-11.2	·
COc1ccccc1CNC(=O)c1c(N)n(CCCN2CCOCC2)c2nc3ccccc3nc12	·	-0.9	·	52.3*	-5.3	-2.8	i
CC(C)N(C(=O)[C@H]1CC(CC(=O)NCC23CC4CC(CC(C4)C2)C3)C(=O)N2CCc3c([nH]c4ccccc34)[C@]12C)C(C)C (stereo partly specified)	43.7	·	·	·	·	·	·
COc1ccc(C2=CC3=C(Br)C(=O)C(C)(OC(=O)c4cccs4)C(=O)C3=CO2)cc1 (stereo unspecified)	-14.4	·	-6.0	·	·	·	·
COc1ccc(C(=O)Nc2cccc(/C=C/c3nc4ccccc4c(=O)[nH]3)c2)cc1	45.7	0.4	-0.5	56.1*	·	·	i
SMILES	TAG inh	PERK inh	Rad51 HR inh	Hck-Nef inh	PKD1 kinase inh	MDM2 E3 inh	Hck Nef conf
O=C(O)CC1S/C(=N/N=C/c2ccc(-c3ccc(Cl)c([N+](=O)[O-])c3)o2)NC1=O (stereo unspecified)	5.4	-0.4	2.8	119.1*	1.0	-5.2	i
Cc1ccc(NNc2c(C)nc3ccccc3nc2=O)cc1	·	-0.6	-12.5	149.1*	-6.7	-0.8	i
Cc1cc(C)n(-c2nc3c(c(=O)[nH]c(=O)n3C)n2Cc2ccccc2)n1	-6.6	-0.1	2.0	0.5	0.3	-19.1	·
COc1cc(/C=C(/C#N)C(=O)Nc2ccccc2)ccc1OCc1ccc(C(=O)O)cc1	·	1.6	4.3	137.5*	5.8	-10.7	+
O=c1c(O)cccc2cc(O)c(O)c(O)c12	9.7	0.4	6.4	65.4*	·	-9.9	+
Nc1nonc1-c1nc2ccccc2n1CC(=O)N/N=C/c1ccc(-c2cccc(C(=O)O)c2)o1	-4.8	0.7	-2.9	91.2*	1.3	-9.2	+
O=C(N/N=C/c1ccc(-c2cccc([N+](=O)[O-])c2)o1)c1ccccc1O	-0.3	1.0	-6.1	9.0	-3.1	-13.7	·
Nc1nn(-c2ccccc2)c(N)c1N=Nc1ccc2c(c1)OCO2	·	0.1	-36.4	10.9	-10.4	-57.4	·
COc1cc2ncnc(NCc3cccs3)c2cc1OC	-0.1	1.9	6.0	56.8*	-7.4	-8.5	i
COc1cc(-c2noc(C)c2C#Cc2ccccn2)cc(OC)c1OC	69.7*	·	·	·	·	·	·
CC(NS(=O)(=O)c1c(N)n(C)c(=O)n(C)c1=O)c1ccccc1 (stereo unspecified)	0.5	·	·	·	·	·	·
COc1ccc(NC(=O)Nc2nc(C(N)C3CCCCC3)cs2)cc1 (stereo unspecified)	42.3	·	·	·	·	·	·
CC(C)(C)c1cc(CNC(=O)C2CCC(=O)N(Cc3ccccc3F)C2)[nH]n1 (stereo unspecified)	6.3	·	·	·	·	·	·
Cc1ccc(S(=O)(=O)N2CCC(C(=O)NCCCOC(C)C)CC2)cc1	·	0.0	·	-1.1	-3.7	-13.7	·
NC(=O)CC(NC(=O)Cc1cccc2ccccc12)c1ccc(NCC2CC2)c([N+](=O)[O-])c1 (stereo unspecified)	·	·	6.7	18.2	·	3.2	·
O=c1[nH]c(CSc2ncnc3sc(-c4ccccc4)cc23)nc2ccccc12	8.4	0.7	13.7	54.2*	·	-9.7	i
Cc1cc(C(=O)CSc2nnc(Nc3ccccc3F)s2)c(C)n1CC1CCCO1 (stereo unspecified)	42.1	-0.1	-2.9	1.4	8.6	-9.1	·
COCC1CCN(C(=O)c2ccc3nc(Cc4cccc(Cl)c4)oc3c2)CC1	1.5	·	·	·	·	·	·
CCC(Sc1nc(-c2ccccc2)cc(=O)[nH]1)C(=O)O (stereo unspecified)	·	3.0*	5.6	-0.7	-5.1	-24.3	·
N#CC1(C#N)OC12CCS(=O)(=O)c1ccccc12 (stereo unspecified)	-0.9	·	·	·	·	·	·
Fc1cccc(-n2c(-c3cccs3)nc3nc4ccccc4nc32)c1	·	1.1	9.7	59.3*	·	·	i
O=C(O)CNc1ccccc1C(=O)O	2.3	3.0*	·	-5.7	·	2.1	·
